Measured values taken from ChEMBL document CHEMBL3792386, “Design, Synthesis, and Biological Evaluation of Novel Selenium (Se-NSAID) Molecules as Anticancer Agents” (J Med Chem, 2016).
The source made the active and inactive calls. The calls are words filed in the database; no cut-off is given here.

Experiments:
HT-29 [1] = assay: Antiproliferative activity against human HT-29 cells assessed as reduction in cell viability after 24 hrs by MTT assay; format: functional, cell-based; conditions: HT-29, 24 h
Outline: (§1)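 3000 cells/well incubated in triplicate with serial concentrations of compound for 24, 48 or 72 h at 37 °C. MTT (5.0 mg/mL solution) added 3 h before the end. Formazan dissolved in DMSO, absorbance read at 570 and 630 nm. Viability normalised to vehicle control. IC50 from non-linear regression (variable slope), mean ± SD of triplicates.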

HT-29 [2] = assay: Antiproliferative activity against human HT-29 cells assessed as reduction in cell viability after 48 hrs by MTT assay; format: functional, cell-based; conditions: HT-29, 48 h; outline: as §1
HT-29 [3] = assay: Antiproliferative activity against human HT-29 cells assessed as reduction in cell viability after 72 hrs by MTT assay; format: functional, cell-based; conditions: HT-29, 72 h; outline: as §1
MDA-MB-231 [4] = assay: Antiproliferative activity against human MDA-MB-231 cells assessed as reduction in cell viability after 24 hrs by MTT assay; format: functional, cell-based; conditions: MDA-MB-231, 24 h; outline: as §1
MDA-MB-231 [5] = assay: Antiproliferative activity against human MDA-MB-231 cells assessed as reduction in cell viability after 48 hrs by MTT assay; format: functional, cell-based; conditions: MDA-MB-231, 48 h; outline: as §1
MDA-MB-231 [6] = assay: Antiproliferative activity against human MDA-MB-231 cells assessed as reduction in cell viability after 72 hrs by MTT assay; format: functional, cell-based; conditions: MDA-MB-231, 72 h; outline: as §1
[7] = Antiproliferative activity against human PANC1 cells assessed as reduction in cell viability after 24 hrs by MTT assay; format: functional, cell-based; conditions: PANC-1, 24 h; outline: as §1
[8] = Antiproliferative activity against human PANC1 cells assessed as reduction in cell viability after 48 hrs by MTT assay; format: functional, cell-based; conditions: PANC-1, 48 h; outline: as §1
[9] = Antiproliferative activity against human PANC1 cells assessed as reduction in cell viability after 72 hrs by MTT assay; format: functional, cell-based; conditions: PANC-1, 72 h; outline: as §1
UACC-903 [10] = assay: Antiproliferative activity against human UACC-903 cells assessed as reduction in cell viability after 24 hrs by MTT assay; format: functional, cell-based; conditions: UACC-903, 24 h; outline: as §1
UACC-903 [11] = assay: Antiproliferative activity against human UACC-903 cells assessed as reduction in cell viability after 48 hrs by MTT assay; format: functional, cell-based; conditions: UACC-903, 48 h; outline: as §1
UACC-903 [12] = assay: Antiproliferative activity against human UACC-903 cells assessed as reduction in cell viability after 72 hrs by MTT assay; format: functional, cell-based; conditions: UACC-903, 72 h; outline: as §1
HCT-116 [13] = assay: Induction of cell death in human HCT116 cells at 1 mM after 24 hrs by ethidium bromide staining-based fluorescence microscopy; format: functional
Outline: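 HCT116 cells were exposed for 24 h with a DMSO vehicle comparison, then trypsinized and stained with calcein-AM (live, esterase activity) and ethidium homodimer-1 (dead, lost membrane integrity). Fluorescence microscopy was done at 20X, and the percentage of dead cells was calculated as mean ±SD.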

HCT-116 [14] = assay: Cytotoxicity against human HCT116 cells assessed as reduction in cell viability after 48 hrs MTT assay; format: functional, cell-based
Outline: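 Cells (HCT116, nHDF in serum-free fibroblast medium with growth kit, or MEFs) exposed to increasing compound concentrations for 48 h at 37 °C. Viability read by MTT: 3000 cells/well, triplicate, MTT 3 h before end, formazan in DMSO, absorbance 570/630 nm. Mean ± SD.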

Compound	IC50 (HT-29 [1]) [µM]	IC50 (HT-29 [2]) [µM]	IC50 (HT-29 [3]) [µM]	IC50 (MDA-MB-231 [4]) [µM]	IC50 (MDA-MB-231 [5]) [µM]	IC50 (MDA-MB-231 [6]) [µM]	IC50 [7] [µM]	IC50 [8] [µM]	IC50 [9] [µM]	IC50 (UACC-903 [10]) [µM]	IC50 (UACC-903 [11]) [µM]	IC50 (UACC-903 [12]) [µM]	Activity (HCT-116 [13])	Activity (HCT-116 [14])
CC(=O)Oc1ccccc1C(=O)OCC[Se]C#N	10.2	30.9	20.2	> 50	23.8	34.3	38.7	36.1	15.1	33.9	14.5	17.6		
CC(=O)Oc1ccccc1C(=O)[Se]CC[Se]C#N	> 50	27.5	17.7	> 50	34.2	18.6	> 50	18.9	9.6	> 50	15.8	12.7		
CC(=O)Oc1ccccc1C(=O)[Se]CC[Se]C(=O)c1ccccc1OC(C)=O	18.6	3.5	5.5	18.6	11	7.6	33.4	13.5	3.4	17.2	3.6	3		
CC(=O)Oc1ccccc1C(=O)[Se]CCBr	28.5	27.7	19.3	23.7	18.7	8.7	39.3	> 50	> 50	22.7	19.4	10.2		
COc1ccc2cc([C@H](C)C(=O)NCC[Se]C#N)ccc2c1	> 50	> 50	> 50	> 50	> 50	> 50	> 50	> 50	> 50	> 50	> 50	> 50		
CC(C)Cc1ccc(C(C)C(=O)O)cc1 (stereo not given) [IBUPROFEN]	> 50	> 50	> 50	> 50	> 50	> 50	> 50	> 50	> 50	> 50	> 50	> 50		
CC(=O)Oc1ccccc1C(=O)O [ASPIRIN]	> 50	> 50	> 50	> 50	> 50	> 50	> 50	> 50	> 50	> 50	> 50	> 50	inactive	Active
CC(=O)Oc1ccccc1C(=O)NCCSC#N	> 50	> 50	> 50	> 50	> 50	> 50	> 50	17.7	8.7	> 50	> 50	> 50		
CC(C)Cc1ccc(C(C)C(=O)NCC[Se]C#N)cc1 (stereo not given)	> 50	> 50	> 50	> 50	> 50	> 50	> 50	> 50	> 50	> 50	> 50	> 50		
C[Se]CC(NC(=O)c1ccccc1OC(C)=O)C(=O)O (stereo not given)	> 50	> 50	> 50	> 50	> 50	> 50	> 50	26.1	27.6	> 50	> 50	> 50		
COc1ccc2cc([C@H](C)C(=O)O)ccc2c1 [NAPROXEN]	> 50	> 50	> 50	> 50	> 50	> 50	> 50	> 50	> 50	> 50	> 50	> 50		
O=c1[nH]cc(F)c(=O)[nH]1														Active
